# Compound activity from PubChem BioAssay.
# An excerpt weighted towards active compounds, which were near 3.7% of everything screened.
# MC4R antag cAMP – MC4R antagonists of cAMP signaling, primary screen, cell-based, TR-FRET, antagonist arm of biased-ligand search | Melanocortin receptor 4 (Homo sapiens), P32245 | 0.48% of 360,000 active | MC4R-expressing cells, MTII-stimulated cAMP, LANCE TR-FRET | inhibition, % at 6.5 µM;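 active = inhibition above its plate's cutoff, the mean of tested wells on that plate plus 3 SD, cut at about 29% in these data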;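 also: 0% = Melanotan II alone and 100% = Melanotan II plus saturating MCL0020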
# Target sequence (P32245 whole entry, looked up): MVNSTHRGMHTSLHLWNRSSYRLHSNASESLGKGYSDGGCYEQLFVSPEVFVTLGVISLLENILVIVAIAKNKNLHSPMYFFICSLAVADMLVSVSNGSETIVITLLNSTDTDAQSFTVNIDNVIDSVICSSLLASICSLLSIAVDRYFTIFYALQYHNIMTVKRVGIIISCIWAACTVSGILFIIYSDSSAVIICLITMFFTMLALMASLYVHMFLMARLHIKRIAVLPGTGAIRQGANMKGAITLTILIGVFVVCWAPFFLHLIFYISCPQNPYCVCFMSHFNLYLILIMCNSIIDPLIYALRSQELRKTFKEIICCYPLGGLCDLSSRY
#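 System: U2OS cells stably expressing human melanocortin 4 receptor (MC4R). Reagent: Melanotan II challenge after compound preincubation. Doses: 6.5 µM. Times: 30-min compound, 1-h challenge, 1-h detection, room temperature. Measured by: TR-FRET with Eu-cAMP and labeled anti-cAMP, 671 nm. Replicates: singlicate.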
# Myeloid diff MLP – induction of myeloid progenitor differentiation, primary screen, cell-based, flow cytometry, MLPCN library; ER-HoxA9 myeloid progenitors, lysozyme-GFP differentiation; calls only at 10 µM; 1% of 360,000 active; AID 624256, 2012;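 active = normalized GFP-positive differentiation at or above the plate's own cutoff, the solvent-only control mean plus 3 SD; inconclusive = no clear call, values can overlap the other calls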;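 also: cells exposed to compound for four days before flow analysis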
# MC4R ag barr – MC4R agonists recruiting beta-arrestin, primary screen, cell-based, luminescence, agonist arm of biased-ligand search; 0.98% of 360,000 active; Melanocortin receptor 4 (Homo sapiens), P32245; AID 540308, 2011; activation, % at 8.9 µM; U2OS MC4R beta-arrestin complementation; percent of melanotan II response, DMSO zero;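 active = activation above a per-plate cutoff, the mean activation of sample wells on that plate plus 3 SD, cut at about 8% in these data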
# EBI2 antag – EBI2 receptor antagonists, beta-arrestin recruitment, primary screen, cell-based, luminescence, 7a,25-OHC stimulation, uHTS; G-protein coupled receptor 183 (Homo sapiens), P32249; 7a,25-OHC stimulated; inhibition, % at 5 µM; 0.81% of 360,000 active; in the data active = inhibition above about 38%;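 also: enzyme fragment complementation signal reports receptor beta-arrestin coupling in cells; 0% = agonist plus DMSO wells and 100% = wells without agonist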
# Exocytosis inh – LAMP-1 surface exposure blockers, TALL-104 cells – cell-based, flow cytometry, MLPCN library, primary screen; TALL-104 LAMP-1 surface exposure; cells stimulated with thapsigargin and PMA; 0.66% of 360,000 active; inhibition, % at 10 µM; AID 651702, 2012;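 active = inhibition above about 55%, limit read from the data; inconclusive = no clear call, values can overlap the other calls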
# cAMP nonselect – nonselective cAMP signaling inhibitors, parental cells, counter-screen for MC4R biased antagonist project, cell-based, TR-FRET, U2OS, forskolin, triplicate | shares compounds with MC4R antag cAMP | LANCE TR-FRET | inhibition, % at 6.5 µM | 26% of 1,600 active;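 active = mean inhibition over triplicates above the low-control well mean plus 3 SD, set per campaign, cut at about 13% in these data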;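 also: signal is single emission at 671 nm which falls as cellular cAMP rises; 0% = forskolin-stimulated wells and 100% = buffer without forskolin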
# MC4R antag conf – MC4R cAMP antagonists, retest, confirmation, cell-based, TR-FRET. 27% of 1,600 active. MC4R-expressing cells, MTII-stimulated cAMP. shares compounds with MC4R antag cAMP. inhibition, % at 6.5 µM; in the data active = inhibition above about 29%;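 also: 0% = agonist stimulated wells alone and 100% = agonist stimulated wells plus saturating reference antagonist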
# * marks the source's active call; other numbers are inactive results; i = inactive; ? = inconclusive; . = not tested or not shown.
SMILES,MC4R antag cAMP,Myeloid diff MLP,MC4R ag barr,EBI2 antag,Exocytosis inh,cAMP nonselect,MC4R antag conf
CC1=C(CO)C(=O)OC([C@@H](C)C2CC[C@H]3C4C[C@H]5O[C@]56[C@@H](O)C=CC(=O)[C@]6(C)C4CC[C@]23C)C1 (some centres undefined),39*,?,-1,55*,21,-3,48*
CCOC(=O)[C@]12CCCC=C1N(Cc1cccc3ccccc13)C(=O)[C@H](CC(=O)N1CCCC1)C2,.,i,.,7,3,.,.
COc1ccc(-c2noc(CN(C)CCC3CCCCO3)n2)cc1 (centres undefined),32*,i,-1,-4,-2,-4,-10
O=C(CCNS(=O)(=O)c1ccccc1)Nc1ccccc1,7,i,-2,-10,0,.,.
C=C1C(=O)C23C(O)C1CCC2C12CCCC(C)(COC(C)=O)C1C(O)C3(O)OC2 (centres undefined),31*,?,-2,77*,5,8,-13
CCOC(=O)c1cnc2ccc(OCC)cc2c1NCc1ccccc1,35*,?,0,33,14,7,22
COc1ccc(CNC(=O)[C@H](Cc2c[nH]c3ccccc23)NC(=O)[C@@H]2Cc3ccccc3CN2)cc1,31*,i,-1,0,-10,-2,11
C#CCOc1ccc(C2C(C#N)=C(N)Oc3cc(O)ccc32)cc1 (centres undefined),13,i,1,11,-2,.,.
COC(=O)[C@H](CC(C)C)NC(=O)N1CCC(C)CC1,33*,i,-1,-7,2,5,4
Cc1onc(-c2ccccc2)c1NC(=O)N(CCC#N)Cc1ccccc1,-2,i,-2,0,2,.,.
CCn1c(CCCOc2ccc(Cl)cc2Cl)nnc1SCC(=O)Nc1cccc(F)c1,6,i,9.8*,-3,0,.,.
Cc1cc(N2C(=O)C(O)=C(C(=O)c3cc4ccccc4o3)C2c2ccc([N+](=O)[O-])cc2)no1 (centres undefined),-1,i,-1,-8,-5,.,.
Cc1nc(SCCC(=O)O)c2ccccc2n1,54*,i,1,-17,-3,19*,34*
CS(=O)(=O)Nc1cccc(NC(=O)c2cccc3c(-c4cccc(C(N)=O)c4)coc23)c1,44*,i,2,-5,-5,8,22
CC(=O)c1c(O)c(C)c(O)c2c1OC1=CC(=O)/C(=C(/C)N)C(=O)C12C (centres undefined),36*,i,1,8,-1,5,26
O=C1NC[C@H](c2ccccc2)OC(=O)[C@H](Cc2ccc(F)cc2)C/C=C\C[C@H]1CC(=O)N(CCO)Cc1ccccc1,39*,?,1,-21,1,-2,-6
OCCNCC(O)Cn1c2ccccc2c2ccccc21 (centres undefined),-1,i,-3,-9,4,.,.
O=C1CSc2ccc(S(=O)(=O)N3CCN(c4ccccc4)CC3)cc2N1,0,i,1,2,0,.,.
Cc1ccccc1CS(=O)(=O)c1nnc([C@H](CC(C)C)NC(=O)OC(C)(C)C)o1,33*,.,-1,13,36,11,20
C[C@H](CO)N1C[C@H](C)[C@@H](CN(C)C(=O)Nc2ccccc2)Oc2ncc(-c3ccc(C#N)cc3)cc2C1=O,9,i,-1,2,-3,.,.
CN1CCN(C=Nc2nc3ccccc3nc2N2CCCC2)CC1,11,i,-2,-6,-2,.,.
COc1ccc(C(=O)Cn2c(Cl)nc3c2c(=O)n(C)c(=O)n3C)cc1,14,i,-1,5,-3,.,.
COc1cc(C(=O)OCC(=O)NCCCc2ccccc2)ccc1OCC(C)C,5,i,-4,-2,-4,.,.
Cc1nc(SCC(=O)N2CCCCCC2)c2c(=O)n(C)c(=O)n(CC(C)C)c2n1,33*,i,1,-9,-1,3,13
C[C@@H]1CCCCO[C@H](CN(C)S(=O)(=O)c2cn(C)cn2)[C@@H](C)CN([C@H](C)CO)C(=O)c2cc(NC(=O)c3ccncc3)ccc2O1,17,i,1,-1,-3,.,.
SMILES,MC4R antag cAMP,Myeloid diff MLP,MC4R ag barr,EBI2 antag,Exocytosis inh,cAMP nonselect,MC4R antag conf
COC(=O)c1ccc(NC(=O)Nc2ccccc2F)cc1,10,i,-1,-8,0,.,.
CCC1(C)Cc2ccccc2-c2[nH]c(=S)[nH]c(=O)c21 (centres undefined),29*,i,-1,4,-5,20*,47*
O=C(O)c1ccc(NCCc2ccc(Cl)cc2)c([N+](=O)[O-])c1,9,i,-1,-1,-5,.,.
CN(c1ccccc1)S(=O)(=O)c1ccc(NC(=O)c2nc(S(C)(=O)=O)ncc2Cl)cc1,57*,?,-3,41,31,26*,36*
CCOC(=O)c1ccc(NC(=O)NCc2ccccc2OC)cc1,30*,i,-1,7,-6,2,4
CCN(CC(=O)NCc1ccc(F)cc1)C(=O)C(C)Oc1cccc(Cl)c1 (centres undefined),6,i,0,1,-2,.,.
CCCN(CC(=O)Nc1ccccc1C)C(=O)CCN1C(=O)c2cccc([N+](=O)[O-])c2C1=O,30*,i,-3,-6,-2,21*,33*
CCOC(=O)C1=CCN(Cc2ccccc2)CC1,0,i,0,-8,14,.,.
Cc1ccccc1SCC(=O)Nc1cc(C(F)(F)F)ccc1N1CCOCC1,13,i,1,29,55,.,.
COc1ccc(C(=O)Nc2ccccc2C(=O)NCCN2CCOCC2)cc1,8,i,-2,-9,0,.,.
O=C(COC(=O)CCN1C(=O)c2cccc([N+](=O)[O-])c2C1=O)NCc1ccccc1,33*,i,-3,-7,6,6,21
Cc1ccc(NC2=C(CC(=O)O)C(c3ccccc3)N(c3ccc(C)cc3)C2=O)cc1 (centres undefined),31*,i,3,-2,1,-4,3
CC(=O)c1sc(NC(=O)CN2C(=O)C3CCCCC3C2=O)nc1-c1ccccc1 (centres undefined),8,i,1,2,4,.,.
CC(C)c1ccccc1OCCNC(=O)c1cccnc1,-2,i,1,-10,0,.,.
CCN(CC)P(=O)(Nc1cccc(C(F)(F)F)c1)c1ccc(N(C)C)cc1NC(=O)c1ccco1 (centres undefined),35*,i,1,32,11,5,10
